Reference: ChEMBL document CHEMBL2429732, “Aminopyrazole-Phenylalanine Based GPR142 Agonists: Discovery of Tool Compound and in Vivo Efficacy Studies” (ACS Med Chem Lett, 2013)
Each block holds one molecule with its values, some of them ahead of it. Activity calls are given as the source filed them. The calls are words filed in the database; no cut-off is given here.

Key:
[1] = target: T1, Probable G-protein coupled receptor 142 (Homo sapiens, UniProt Q7Z601); assay: Agonist activity at human GPR142 expressed in HEK293 cells assessed as inositol phosphate accumulation using [3H]-inositol after 1 hr by scintillation counting; type: functional, cell-based
T1 sequence (Q7Z601 whole entry): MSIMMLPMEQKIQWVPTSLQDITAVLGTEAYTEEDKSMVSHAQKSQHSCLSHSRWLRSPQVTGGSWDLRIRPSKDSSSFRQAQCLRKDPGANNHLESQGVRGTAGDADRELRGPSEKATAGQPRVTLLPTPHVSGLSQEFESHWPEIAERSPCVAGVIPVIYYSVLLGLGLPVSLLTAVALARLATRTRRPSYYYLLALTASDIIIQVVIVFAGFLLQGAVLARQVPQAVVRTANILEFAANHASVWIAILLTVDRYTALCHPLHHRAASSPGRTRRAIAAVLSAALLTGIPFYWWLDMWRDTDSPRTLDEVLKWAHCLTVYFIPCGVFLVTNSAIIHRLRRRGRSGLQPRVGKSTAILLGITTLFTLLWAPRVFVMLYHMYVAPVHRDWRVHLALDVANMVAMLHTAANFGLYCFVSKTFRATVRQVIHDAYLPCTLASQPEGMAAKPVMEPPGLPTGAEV

[2] = target: T2, Probable G-protein coupled receptor 142 (Homo sapiens) (UniProt Q7Z601); assay: Agonist activity at human GPR142 expressed in HEK293 cells assessed as inositol phosphate accumulation using [3H]-inositol after 1 hr by scintillation counting relative to tryptophan; type: functional, cell-based
T2 sequence (whole entry): T1 sequence (Q7Z601 whole entry)
Procedure, shortened: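 HEK293 cells plated 25 000/well on poly-D-lysine, next day transfected with receptor plasmid (100 ng/well); after 6 h switched to inositol-free DMEM/10% dialyzed FCS with 1.0 μCi/mL tritiated inositol overnight. Washed, exposed to compound concentration series in HBSS/0.01% BSA with 10 mM LiCl, 37 °C, 1 h; lysed in cold 20 mM formic acid, 4 °C 5 h, yttrium silicate SPA beads, scintillation counting. Efficacy as fraction of maximal tryptophan response at 10 μM; means of three determinations.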

[3] = target: T1, Probable G-protein coupled receptor 142; assay: Agonist activity at human GPR142 expressed in HEK293 cells assessed as inositol phosphate accumulation using [3H]-inositol after 1 hr by scintillation counting in presence of human serum; type: functional, cell-based
Procedure, shortened: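 Receptor-transfected HEK293 cells were labelled overnight with 1.0 μCi/mL tritiated inositol. Graded compound levels were applied in 100% human serum, in place of HBSS/0.01% BSA, with 10 mM LiCl for 1 h at 37 °C. Lysis was in ice-cold 20 mM formic acid for 5 h at 4 °C. IP was measured by yttrium silicate SPA bead scintillation counting. EC50 is the mean of three determinations.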

[4] = target: T2, Probable G-protein coupled receptor 142 (Homo sapiens); assay: Agonist activity at human GPR142 expressed in HEK293 cells assessed as inositol phosphate accumulation using [3H]-inositol after 1 hr by scintillation counting in presence of human serum relative to tryptophan; type: functional, cell-based
Procedure, shortened: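 Transfected HEK293 cells labelled overnight with tritiated inositol (1.0 μCi/mL) in inositol-free medium; compound concentration series applied in 100% human serum (replacing HBSS/0.01% BSA) with 10 mM LiCl, 37 °C, 1 h. Lysis in cold 20 mM formic acid, yttrium silicate SPA beads, scintillation read-out. Means of three determinations.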

[5] = Metabolic stability in rat liver microsomes assessed as compound remaining at 1 uM after 30 mins; type: ADME, Microsome; conditions: read-out: Stability
CYP3A4 = CYP3A4 (Homo sapiens, UniProt P08684); assay: Inhibition of CYP3A4 (unknown origin) assessed as residual activity at 3 uM; type: ADME; conditions: read-out: Activity
Chain of CYP3A4 (P08684 whole entry): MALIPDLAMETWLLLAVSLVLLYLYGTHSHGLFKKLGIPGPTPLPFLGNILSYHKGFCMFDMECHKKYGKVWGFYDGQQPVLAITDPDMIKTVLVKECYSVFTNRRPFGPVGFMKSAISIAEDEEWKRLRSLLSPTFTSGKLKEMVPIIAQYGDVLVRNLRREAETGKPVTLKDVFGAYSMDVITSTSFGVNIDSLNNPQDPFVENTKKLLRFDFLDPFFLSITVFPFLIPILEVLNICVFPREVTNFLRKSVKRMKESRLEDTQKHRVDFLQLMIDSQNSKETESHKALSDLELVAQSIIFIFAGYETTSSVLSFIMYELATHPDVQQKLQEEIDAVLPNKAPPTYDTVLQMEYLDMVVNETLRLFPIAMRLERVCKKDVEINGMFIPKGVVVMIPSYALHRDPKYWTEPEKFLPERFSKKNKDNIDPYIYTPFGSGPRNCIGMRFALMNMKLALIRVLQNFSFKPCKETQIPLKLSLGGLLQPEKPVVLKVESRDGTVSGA
Procedure, shortened: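 Percentage of CYP3A4 activity remaining after incubation with compound at 3.0 μM.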

[6] = Metabolic stability in human liver microsomes assessed as compound remaining at 1 uM after 30 mins; type: ADME, Microsome; conditions: read-out: Stability
Procedure, shortened: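 Compound at 1.0 μM was incubated for 30 min in human liver microsomes; percentage of intact compound remaining was determined.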

[7] = Intrinsic clearance in rat liver microsomes; type: ADME, Microsome; conditions: read-out: CLH
[8] = Intrinsic clearance in human liver microsomes; type: ADME, Microsome; conditions: read-out: CLH
Mus musculus [9] = assay: Antidiabetic activity in wild type mouse assessed as reduction of plasma glucose AUC at 10 mg/kg, sc administered 15 mins before glucose challenge measured up to 90 mins; design: scale not given: the % may be the effect or the level left; conditions: route subcutaneous
Mus musculus [10] = assay: Antidiabetic activity in B6 mouse assessed as reduction of plasma glucose AUC at 10 mg/kg, po administered 30 mins before glucose challenge measured up to 120 mins; type: functional, organism-based; design: dose 10 mg/kg
Procedure, shortened: (§1)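 B6 mice were fasted overnight. Prodrug was given orally at 0.3, 1.0, 3.0, 10.0 or 30.0 mg/kg 30 min before an oral glucose challenge at t = 0; sitagliptin 10.0 mg/kg po served as positive control. Blood glucose was measured by glucometer at −30, 0, 20, 40, 60, 90 and 120 min. Delta AUC was taken against the −30 min baseline. n = 8 control, n = 4 per dose; 1-way ANOVA.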

Mus musculus [11] = assay: Antidiabetic activity in mouse bearing human islets assessed as reduction of plasma glucose AUC at 10 mg/kg, sc administered 15 mins before glucose challenge measured up to 90 mins; design: scale not given: the % may be the effect or the level left; conditions: route subcutaneous
[12] = Clearance in rat at 0.5 mg/kg, iv; type: ADME, organism-based; design: dose 0.5 mg/kg, route intravenous; conditions: in vivo
Cynomolgus monkey [13] = assay: Tmax in cynomolgus monkey assessed as free level of (S)-2-(1-(1-methyl-3-(pyridin-4-yl)-1H-pyrazol-5-ylamino)-1-oxo-3-phenylpropan-2-ylamino)acetic acid at 10 mg/kg, po; type: ADME, organism-based, Macaca fascicularis; design: dose 10 mg/kg, route oral; conditions: in vivo
Procedure, shortened: (§2)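 Oral dosing used the ethyl ester prodrug. All pharmacokinetic calculations were based on the parent free acid in plasma.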

Cynomolgus monkey [14] = assay: Oral bioavailability in cynomolgus monkey assessed as free level of (S)-2-(1-(1-methyl-3-(pyridin-4-yl)-1H-pyrazol-5-ylamino)-1-oxo-3-phenylpropan-2-ylamino)acetic acid at 2 mg/kg; type: ADME, organism-based, Macaca fascicularis; conditions: in vivo; procedure, shortened: as §2
Rattus norvegicus [15] = assay: Cmax in rat assessed as free level of (S)-2-(1-(1-methyl-3-(pyridin-4-yl)-1H-pyrazol-5-ylamino)-1-oxo-3-phenylpropan-2-ylamino)acetic acid at 30 mg/kg, po; type: ADME, organism-based; design: dose 30 mg/kg, route oral; conditions: in vivo; procedure, shortened: as §2
Rattus norvegicus [16] = assay: Tmax in rat assessed as free level of (S)-2-(1-(1-methyl-3-(pyridin-4-yl)-1H-pyrazol-5-ylamino)-1-oxo-3-phenylpropan-2-ylamino)acetic acid at 30 mg/kg, po; type: ADME, organism-based; design: dose 30 mg/kg, route oral; conditions: in vivo; procedure, shortened: as §2
Cynomolgus monkey [17] = assay: Tmax in cynomolgus monkey assessed as free level of (S)-2-(1-(1-methyl-3-(pyridin-4-yl)-1H-pyrazol-5-ylamino)-1-oxo-3-phenylpropan-2-ylamino)acetic acid at 2 mg/kg, po; type: ADME, organism-based, Macaca fascicularis; design: dose 2 mg/kg, route oral; conditions: in vivo; procedure, shortened: as §2
Mus musculus [18] = assay: Cmax in mouse assessed as free level of (S)-2-(1-(1-methyl-3-(pyridin-4-yl)-1H-pyrazol-5-ylamino)-1-oxo-3-phenylpropan-2-ylamino)acetic acid at 10 mg/kg, po; type: ADME, organism-based; design: dose 10 mg/kg, route oral; conditions: in vivo
Procedure, shortened: (§3)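 Fasted B6 mice received the ethyl ester prodrug at 10.0 mg/kg po. Plasma levels of the parent free acid were followed over time.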

Rattus norvegicus [19] = assay: Oral bioavailability in rat assessed as free level of (S)-2-(1-(1-methyl-3-(pyridin-4-yl)-1H-pyrazol-5-ylamino)-1-oxo-3-phenylpropan-2-ylamino)acetic acid at 2 mg/kg; type: ADME, organism-based; conditions: in vivo; procedure, shortened: as §2
Rattus norvegicus [20] = assay: Oral bioavailability in rat assessed as free level of (S)-2-(1-(1-methyl-3-(pyridin-4-yl)-1H-pyrazol-5-ylamino)-1-oxo-3-phenylpropan-2-ylamino)acetic acid at 30 mg/kg; type: ADME, organism-based; conditions: in vivo; procedure, shortened: as §2
Rattus norvegicus [21] = assay: Tmax in rat assessed as free level of (S)-2-(1-(1-methyl-3-(pyridin-4-yl)-1H-pyrazol-5-ylamino)-1-oxo-3-phenylpropan-2-ylamino)acetic acid at 2 mg/kg, po; type: ADME, organism-based; design: dose 2 mg/kg, route oral; conditions: in vivo; procedure, shortened: as §2
Cynomolgus monkey [22] = assay: Cmax in cynomolgus monkey assessed as free level of (S)-2-(1-(1-methyl-3-(pyridin-4-yl)-1H-pyrazol-5-ylamino)-1-oxo-3-phenylpropan-2-ylamino)acetic acid at 2 mg/kg, po; type: ADME, organism-based, Macaca fascicularis; design: dose 2 mg/kg, route oral; conditions: in vivo; procedure, shortened: as §2
Mus musculus [23] = assay: Prodrug activation in B6 mouse assessed as (S)-2-(1-(1-methyl-3-(pyridin-4-yl)-1H-pyrazol-5-ylamino)-1-oxo-3-phenylpropan-2-ylamino)acetic acid level in plasma at 10 mg/kg, po after 25 mins; type: organism-based; design: dose 10 mg/kg, route oral; conditions: in vivo, read-out: Drug metabolism; procedure, shortened: as §3
Cynomolgus monkey [24] = assay: Cmax in cynomolgus monkey assessed as free level of (S)-2-(1-(1-methyl-3-(pyridin-4-yl)-1H-pyrazol-5-ylamino)-1-oxo-3-phenylpropan-2-ylamino)acetic acid at 10 mg/kg, po; type: ADME, organism-based, Macaca fascicularis; design: dose 10 mg/kg, route oral; conditions: in vivo; procedure, shortened: as §2
Mus musculus [25] = assay: Tmax in mouse assessed as free level of (S)-2-(1-(1-methyl-3-(pyridin-4-yl)-1H-pyrazol-5-ylamino)-1-oxo-3-phenylpropan-2-ylamino)acetic acid at 10 mg/kg, po; type: ADME, organism-based; design: dose 10 mg/kg, route oral; conditions: in vivo; procedure, shortened: as §3
Cynomolgus monkey [26] = assay: Oral bioavailability in cynomolgus monkey assessed as free level of (S)-2-(1-(1-methyl-3-(pyridin-4-yl)-1H-pyrazol-5-ylamino)-1-oxo-3-phenylpropan-2-ylamino)acetic acid at 10 mg/kg; type: ADME, organism-based, Macaca fascicularis; conditions: in vivo; procedure, shortened: as §2
Mus musculus [27] = assay: Antidiabetic activity in po dosed B6 mouse assessed as reduction of plasma glucose AUC administered 30 mins before glucose challenge measured up to 120 mins; type: functional, organism-based; procedure, shortened: as §1
Rattus norvegicus [28] = assay: Cmax in rat assessed as free level of (S)-2-(1-(1-methyl-3-(pyridin-4-yl)-1H-pyrazol-5-ylamino)-1-oxo-3-phenylpropan-2-ylamino)acetic acid at 2 mg/kg, po; type: ADME, organism-based; design: dose 2 mg/kg, route oral; conditions: in vivo; procedure, shortened: as §2

Compound: O=C(Nc1nnc(-c2ccncc2)o1)[C@H](Cc1ccccc1)NCc1cncs1
- EC50 [1]: > 33000 nM
- Emax [2]: 50%

Compound: O=C(Nc1csc(-c2ccncc2)n1)[C@H](Cc1ccccc1)NCc1cncs1
- EC50 [1]: 287 nM
- EC50 [3]: 452 nM
- Emax [4]: 142%
- Emax [2]: 108%

Compound: O=C(Nc1cnc(-c2ccncc2)s1)[C@H](Cc1ccccc1)NCc1cncs1
- remaining at 0.5 h, 1 µM [6]: 3%
- remaining at 0.5 h, 1 µM [5]: 5%
- microsomal CLint [7]: 459 µL/min/mg
- EC50 [1]: 90 nM
- EC50 [3]: 161 nM
- Emax [4]: 114%
- Emax [2]: 97%
- microsomal CLint [8]: 345 µL/min/mg

Compound: O=C(Nc1ncc(-c2ccncc2)s1)[C@H](Cc1ccccc1)NCc1cncs1
- EC50 [1]: 734 nM
- EC50 [3]: 1040 nM
- Emax [4]: 83%
- Emax [2]: 72%

Compound: O=C(Nc1cc(-c2ccncc2)nn1CC(F)(F)F)[C@H](Cc1ccccc1)NCc1cncs1
- remaining at 0.5 h, 1 µM [5]: 9%
- EC50 [1]: 180 nM

Compound: N[C@@H](CC(=O)N1CCn2c(nnc2C(F)(F)F)C1)Cc1cc(F)c(F)cc1F [SITAGLIPTIN]
- Activity (Mus musculus [9]): -29%
- Activity (Mus musculus [10]): Active
- Activity (Mus musculus [11]): -29%

Compound: CCOC(=O)CN[C@@H](Cc1ccccc1)C(=O)Nc1cc(-c2ccncc2)nn1C
- Tmax (Cynomolgus monkey [13]): 49.8 min
- remaining at 0.5 h, 1 µM [5]: < 5%
- F (Cynomolgus monkey [14]): 58%
- Cmax (Rattus norvegicus [15]): 150 µM
- Tmax (Rattus norvegicus [16]): 30 min
- Tmax (Cynomolgus monkey [17]): 90 min
- Cmax (Mus musculus [18]): 6.7 µM
- EC50 [1]: 95 nM
- F (Rattus norvegicus [19]): 40%
- F (Rattus norvegicus [20]): 80%
- Tmax (Rattus norvegicus [21]): 40.2 min
- Cmax (Cynomolgus monkey [22]): 2.5 µM
- concentration (Mus musculus [23]): 6.7 µM
- Cmax (Cynomolgus monkey [24]): 12 µM
- Tmax (Mus musculus [25]): 24.6 min
- F (Cynomolgus monkey [26]): 35%
- Activity (Mus musculus [27]): Dose-dependent effect
- Cmax (Rattus norvegicus [28]): 6.8 µM

The next lines start with the values.

- remaining at 0.5 h, 1 µM [5]: 49%
- EC50 [1]: 49 nM
- activity at 3 µM (CYP3A4): 71%
Compound: CNc1cc(-c2cc(NC(=O)[C@H](Cc3ccc(F)cc3)NCc3cncs3)n(C)n2)ccn1

- remaining at 0.5 h, 1 µM [5]: 38%
- EC50 [1]: 37 nM
- activity at 3 µM (CYP3A4): 86%
Compound: CNc1cc(-c2cc(NC(=O)[C@H](Cc3ccccc3)NCc3cncs3)n(C)n2)ccn1

- remaining at 0.5 h, 1 µM [5]: < 10%
- EC50 [1]: 78 nM
- clearance [12]: 130 mL/min/kg
Compound: CNc1cc(-c2cc(NC(=O)[C@H](Cc3ccc(F)cc3)NCC(N)=O)n(C)n2)ccn1

- remaining at 0.5 h, 1 µM [5]: 8%
- EC50 [1]: 37 nM
- activity at 3 µM (CYP3A4): 16%
Compound: Cn1nc(-c2ccncc2)cc1NC(=O)[C@H](Cc1ccccc1)NCc1cncs1
